Data on 37 variants can be found in the RNAGym collection of RNA variant scans (doi:10.1126/science.aae0568).

The chains are these.
B1: tRNA (parent)
chain: GUUCCGUUGGCGUAAUGGUAACGCGUCUCCCUCCUAAGGAGAAGACUGCGGGUUCGAGUCCCGUACGGAACG

This sample holds only a part of the variants without activity. Some results are limits rather than exact numbers.

The data set covers variants of B1. The experiment in a line: yeast fitness relative to wild type (ratio to wild type); higher = fitter; tRNA-Arg(CCU), competitive growth, 37 C, YPD. In a few lines: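 Variants of the tRNA-Arg(CCU) gene were chemically synthesised with a 3% per-site mutation rate across 69 sites and placed at the native genomic locus in Saccharomyces cerevisiae. Six parallel replicates of the pooled strains were competed in YPD at 37°C for 24 hours, and gene amplicons from the start and end populations were read by 100-nucleotide paired-end sequencing. Darwinian fitness relative to wild type was derived from changes in genotype frequencies. Genotypes required ≥ 100 starting reads, and estimates < 0.5 were set to 0.5.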
In the case of GUUCCGUUGGCGUAAUGGCAACGCGCCUCCCUCCUAAGGACAUGACUGCGGGUUCGGGUCCCGUACGGAACG [U19C U26C G41C A43U A57G], the yeast fitness is at most 0.5.
As for GUUCCGUUGGCGUAAUGGCAACGCGUCCGCCUCCUAAGGAGAAGACUGCGGGUUCGUGUCCCGUACGGAACG [U19C U28C C29G A57U], the yeast fitness is at most 0.5.
With GUUCCGUUGGCGUAAUGGGAACGCGUCUCCCUCCUAAGGAGAAGACUGCGGGUUCGAGUCCCGUGCGGAACG [U19G A65G] the figure was 1.03; with GUUCCGUUGGCGUAAUGGGAACGCGUCUCCCUCCUAAGGAGUAGACUGCGGGUUUGAGUCCCGUACGGAACG [U19G A42U C55U], 0.692.
For the variant GUUCCGUUGGCGUAAUGGCAACGCGUCCCCCUCCUAAGGAGAAGAAUGCGGGUUCGAGUCCCGUACGGACCG [U19C U28C C46A A70C], the yeast fitness came to 0.545.
On to GUUCCGUUGGCGUAAUGGGAUCGCGUCUCCCUCCUAAGGAGAAGAUUGCGGGUUCGAGUCCCGUAUGGAACG [U19G A21U C46U C66U], for which the yeast fitness came to 0.532.
As for GUUCCGUUGGCGUAAUGGGAACGCGUCUCCCUCCUAAGGAGCCGACUGCGGGUUCGAGUCCCGUACGGAACG [U19G A42C A43C], the figure is 0.951; as for GUUCCGUUGGCGUAAUGGGUACGCGACUCCCUCCUAACGAGAAGGGUGCAGGUUCCAGUCCCGUACGGAACG [U19G A20U U26A G38C A45G C46G G50A G56C], at most 0.5.
As for GUUCCGUUGGCGUAAUGGCAACGCGUCUCCCUCCUAAGGAGAAGACUCCGGGUUCGAGUCCCGUACGGAACG [U19C G48C], the figure is 0.922; as for GUUCCGUUGGCGUAAUGGCAACGCGUCUCCCUCCUAAGGAGAAGACUGCAGGUUAGAGUCCCGUUCGGAACG [U19C G50A C55A A65U], at most 0.5.
With GUUCCGUUGGCGUAAUGGCAACGCGUCUCCCUCCUAAGGAGAAGACUGCGGGUCCGAGUCCCGUACGGAACG [U19C U54C] the figure was 0.879.
GUUCCGUUGGCGUAAUGGCAACGCGUCUCCCUCCUAAGGAGAAGACUGCGGGUACGAGUCCCGUACGGAACG [U19C U54A]: the yeast fitness came out at 0.559.
As for GUUCCGUUGGCGUAAUGGCAACGCGUCUCCCCCCUAAGGAGAAGACUGCGGGUUCGAGUCCCGUACGGAACG [U19C U32C], the figure is 0.926; as for GUUCCGUUGGCGUAAUGGCAACGCGUCUCCCUCCUAAGGAGAAGACUGCGGGUUCGAAUCCCGUACGGAACG [U19C G58A], 0.961; as for GUUCCGUUGGCGUAAUGGGAACGCGUCUCCCUCCUAAGGAGACGACUGCGGGUUCGAGUCCCGUACGGAACG [U19G A43C], 0.971.
As for GUUCCGUUGGCGUAAUGGGAACGCGUCUCCCUCCUAAGGAGAUGACUGCGGGUUCGAGUCCCGUACGGAACG [U19G A43U], the figure is 1.04.
Regarding GUUCCGUUGGCGUAAUGGGUACGCGUCUCCCUCCUAAGGAGAAGACUGCGGGAUCAAGUCCCGUUCGGAACG [U19G A20U U53A G56A A65U], the yeast fitness was at most 0.5.
Regarding GUUCCGUUGGCGUAAUGGCAACGCGUCUCCCUCCUAAGGAGAAGACUGCGGGCUCGAGUCCCGUACGGAACG [U19C U53C], the yeast fitness is 0.694.
Regarding GUUCCGUUGGCGUAAUGGGAAUGCGUCUCCCUCCUAGGGAGAAGACUGCGGGUUCGAGUCCCGUAUGGUACG [U19G C22U A37G C66U A69U], the yeast fitness was determined as 0.61.
Turning to GUUCCGUUGGCGUAAUGGGAACGGGUCCCCCUCCUAAGGAGAAGACUGCGGGUUCGAGUCCCGUACGGAACG [U19G C24G U28C], the yeast fitness is 0.681.
As for GUUCCGUUGGCGUAAUGGGUACGCGUCUCUCUCCUAAGGAGAAGACUACGGGUUCGAGUCCCGUACGGAUCG [U19G A20U C30U G48A A70U], the figure is at most 0.5; as for GUUCCGUUGGCGUAAUGGCAACGCGUCCCCCUCCUAAGGAGAAGAUUGCGGGUUCGAGUCCCGUACGGAACG [U19C U28C C46U], 0.712; as for GUUCCGUUGGCGUAAUGGGAACGCGUCUCCCUCCUAAGGCGAAGACUGCGGGUUCGAGUCCCGUACGGAACG [U19G A40C], 0.732.
As for GUUCCGUUGGCGUAAUGGGAACGCGUCUCCCUCCUAAGGAGAAGACUGCGGGUUCGGGUCCCGUACGGAACG [U19G A57G], the figure is 0.611; as for GUUCCGUUGGCGUAAUGGCAACGCGUCUCCCUCCUAAGGAGAAGACUCCGGGUUCAAGUCCCGUACGGCACG [U19C G48C G56A A69C], 0.642; as for GUUCCGUUGGCGUAAUGGCAACGCGUCUCCCGGCUAAGGAGAAGACUGCGGGUUCGAGUCCCGUACGGAACG [U19C U32G C33G], at most 0.5.
As for GUUCCGUUGGCGUAAUGGGAACGCGUGUCCCUCCUAAGGAGAAGACUGCGGGUUCGAGUCCCGUACGGAACG [U19G C27G], the figure is 0.776; as for GUUCCGUUGGCGUAAUGGGUACGCGUAUCCCUCCUAAGGAGAAGACUGCGGGUUCGAGUCCCGUACGGAACG [U19G A20U C27A], 0.587.
GUUCCGUUGGCGUAAUGGGUACGCGUGUCCCUCCUAAGGAGAAGACUGCGGGUUCGAGUCCCGUACGGAACG [U19G A20U C27G]: the yeast fitness is at most 0.5.
With GUUCCGUUGGCGUAAUGGCAACGCGUCCCCCUCCUAAGGAGAAGACUGCGGGUUCGAGUCCCGUACGCAACG [U19C U28C G68C] the figure was 0.67; with GUUCCGUUGGCGUAAUGGGAACGCGUCUCCCUCCUAAGGAGACGACUGCGGGUUCGAGUCCCUAACGGAACG [U19G A43C G63U U64A], at most 0.5.
For GUUCCGUUGGCGUAAUGGCAACGCGUCUCCCUCCUAAGGAGAAGACUGCGGGUUCGAGUCCCAUACGGAACG [U19C G63A], the yeast fitness stood at 0.918.
As for GUUCCGUUGGCGUAAUGGGAACGAGUCUCCCUCCUAAGGCGAAGUCUGCGGGUUCGAGUCCCGUACGGAACG [U19G C24A A40C A45U], the figure is at most 0.5.
With GUUCCGUUGGCGUAAUGGGAAGGCGUCUCCCUCUUAAGGAGAAGACUGCGGGUUCGAGUCGCGUACGGAACG [U19G C22G C34U C61G] the figure was at most 0.5.
With GUUCCGUUGGCGUAAUGGCAACGCGUCCCCCUCCUAAGGAGAAGACUCCGGGUUCGAGUCCCGUACGGACCG [U19C U28C G48C A70C] the figure was at most 0.5; with GUUCCGUUGGCGUAAUGGCAACGCGUCUCCCCGUUAAGGAGAAGACUGCGGGUACGAGUCCCGUAUGGAACG [U19C U32C C33G C34U U54A C66U], at most 0.5.
For the variant GUUCCGUUGGCGUAAUGGCAACGCGGCUCCCUCCUAAGGAGAAGACUGCGGGUUCGAGUCCCGUACGGAACG [U19C U26G], the yeast fitness is 0.815.
